Results on 14 molecules are retold here after ChEMBL document CHEMBL2086279, “Synthesis of novel Schiff base analogues of 4-amino-1,5-dimethyl-2-phenylpyrazol-3-one and their evaluation for antioxidant and anti-inflammatory activity” (Bioorg Med Chem, 2012).

Calls of active or inactive are those of the source. The calls are words filed in the database; no cut-off is given here.

The test system of data set [1] is Radical scavenging activity. As to the kind of experiment: Antioxidant activity assessed as DPPH free radical scavenging activity incubated for 30 mins. The format is functional. In short, it runs like this:
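Blois method, modified: 0.1 ml sample in ethanol (2.5–20 mg/mL) mixed with 4 ml 1.5 × 10^-5 M DPPH, kept dark at room temperature 30 min; absorbance at 520 nm used to calculate % radical scavenging.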
A general note: DPPH is a stable violet radical that fades when it is reduced.

The nature of data set [2]: Solubility in DMSO. The format is physicochemical.
The subject of data set [3] is RAW264.7. Description: Cytotoxicity against mouse RAW264.7 cells assessed as change in cell viability at 25 ug/mL incubated for 24 hrs by MTT assay. The format is cell-based. The following applies: raw264.7, 24 h. The procedure, abridged:
(§1)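 RAW264.7 (passage ≤20, DMEM/10% FBS) seeded 5 × 10^4 cells/well, exposed to compound 24 h; MTT (5 mg/ml stock) added 4 h, formazan dissolved in 0.04 N HCl/isopropyl alcohol, OD read at 570 and 630 nm.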

For data set [4], the system named is RAW264.7. Description: Antiinflammatory activity in mouse RAW264.7 cells assessed as inhibition of LPS-induced nitric oxide production pre-treated for 30 mins before LPS stimulation measured 24 hrs post LPS challenge by Griess assay. The format is functional, cell-based. The procedure, abridged:
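LPS 200 ng/mL for 24 h after 30 min pretreatment at various concentrations; cells seeded 5 × 10^5/well overnight at 37 °C in DMEM/10% FBS. Nitrite in medium read with Griess reagent (1% sulfanilamide, 0.1% N-1-naphthylenediamine dihydrochloride, 2.5% phosphoric acid), 10 min, absorbance 570 nm, quantified against sodium nitrite standard curve.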
For orientation: Nitrite, measured by Griess reagent, commonly stands in for NO production.

For data set [5], the system named is RAW264.7. Description: Inhibition of COX2 mRNA expression in mouse RAW264.7 cells at 50 ug/mL pre-treated for 30 mins before LPS stimulation measured 24 hrs post LPS challenge by RT-PCR. The format is functional, cell-based. The procedure, abridged:
(§2)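 Cells pretreated with compound 30 min, then LPS 200 ng/mL for 24 h; total RNA extracted with TRIzol, quality checked by 260/280 absorbance; iNOS and COX-2 mRNA assessed by RT-PCR with gene-specific primers.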

Data set [6] relates to RAW264.7. Description: Inhibition of iNOS mRNA expression in mouse RAW264.7 cells pre-treated for 30 mins before LPS stimulation measured 24 hrs post LPS challenge by RT-PCR. The format is functional, cell-based. In short, it runs like this:
as §2

For data set [7], the system named is RAW264.7. As to the kind of experiment: Cytotoxicity against mouse RAW264.7 cells assessed as change in cell viability at 50 ug/mL incubated for 24 hrs by MTT assay. The format is cell-based. The settings on record: raw264.7, 24 h. In short, it runs like this:
as §1

Data set [8] deals with RAW264.7. As to the kind of experiment: Cytotoxicity against mouse RAW264.7 cells assessed as change in cell viability at 12 ug/mL incubated for 24 hrs by MTT assay. The format is cell-based. The settings on record: raw264.7, 24 h. The procedure, abridged: as §1
Background: Tetrazolium dyes change colour on reduction, which living cells bring about.

Data set [9] has as its system RAW264.7. Description: Cytotoxicity against mouse RAW264.7 cells assessed as change in cell viability at 6 ug/mL incubated for 24 hrs by MTT assay. The format is cell-based. The following applies: raw264.7, 24 h. In short, it runs like this: as §1

What is called IC50 is the concentration needed to halve the response being measured. For `COc1cc(/C=N/c2c(C)n(C)n(-c3ccccc3)c2=O)cc(OC)c1O`, the half-maximal inhibitory concentration (IC50) in data set [1] amounted to 1.66 µM.

Consider `O=C1O[C@H]([C@@H](O)CO)C(O)=C1O` [ASCORBIC ACID], for which, in data set [1], the IC50 was 0.41 µM.

Take `Cc1c(/N=C/c2ccccc2C=O)c(=O)n(-c2ccccc2)n1C`: the IC50 in data set [1] was determined as 34.5 µM.

`Cc1c(/N=C/c2ccccc2)c(=O)n(-c2ccccc2)n1C`: the IC50 in data set [1] was 31.3 µM.

On to `Cc1c(/N=C/c2c(O)cc(O)cc2O)c(=O)n(-c2ccccc2)n1C`, for which the half-maximal inhibitory concentration (IC50) in data set [1] is 0.44 µM. Besides, the solubility entry in data set [2] was “Insoluble”. As for `COc1ccc(/C=N/c2c(C)n(C)n(-c3ccccc3)c2=O)c(OC)c1`, in [1], the 50% inhibitory concentration (IC50) worked out at 14.5 µM. Take `Cc1c(/N=C/c2ccc(O)cc2)c(=O)n(-c2ccccc2)n1C`: in [1], the IC50 was found to be 18.8 µM.

In the case of `Cc1c(/N=C/c2ccc(Cl)cc2)c(=O)n(-c2ccccc2)n1C`, the half-maximal inhibitory concentration (IC50) in data set [1] worked out at 31.7 µM.

On to `Cc1c(/N=C/c2ccccc2/C=N/c2c(C)n(C)n(-c3ccccc3)c2=O)c(=O)n(-c2ccccc2)n1C`, for which, in data set [1], the IC50 was found to be 3.14 µM. Regarding `Cc1c(/N=C/c2ccc(O)cc2O)c(=O)n(-c2ccccc2)n1C`, the half-maximal inhibitory concentration (IC50) in data set [1] was 2.5 µM.

Turning to `COc1ccc(/C=N/c2c(C)n(C)n(-c3ccccc3)c2=O)cc1`, in data set [1], the concentration for half-maximal inhibition (IC50) stood at 15.3 µM. Turning to `COc1ccc(/C=N/c2c(C)n(C)n(-c3ccccc3)c2=O)cc1C`, the half-inhibitory concentration (IC50) in data set [1] turned out to be 5.22 µM.

As for `Cc1c(/N=C/c2ccc(O)c(O)c2)c(=O)n(-c2ccccc2)n1C`, the Activity result in data set [3] was “Non-toxic”; in [4] it was “Dose-dependent effect”; in [7], “Non-toxic”; in data set [8], “Non-toxic”; in data set [9], “Non-toxic”. Also, in data set [5], the inhibition entry was “Active”. Further, in data set [6], the inhibition entry is “Dose-dependent effect”. Also, the IC50 in [1] was found to be 0.93 µM. On to `COc1ccc(/C=N/c2c(C)n(C)n(-c3ccccc3)c2=O)cc1OC`, for which, in data set [1], the half-maximal inhibitory concentration (IC50) came to 7.27 µM.
